Laboratory results as given in ChEMBL document CHEMBL2407075, “Sulphonamido-quinoxalines: search for anticancer agent” (Eur J Med Chem, 2013).

Experiments:
Format in all cases: functional
[1] = test system: SK-OV-3; experiment: Growth inhibition of human SKOV3 cells assessed as cell growth at 10^-7 M after 48 hrs by sulforhodamine B assay; conditions: SK-OV-3, 48 h, read-out: Activity
[2] = test system: OVCAR-5; experiment: Growth inhibition of human OVCAR5 cells assessed as cell growth at 10^-6 M after 48 hrs by sulforhodamine B assay; conditions: OVCAR-5, 48 h, read-out: Activity
[3] = test system: UACC-62; experiment: Growth inhibition of human UACC62 cells assessed as cell growth at 10^-5 M after 48 hrs by sulforhodamine B assay; conditions: UACC-62, 48 h, read-out: Activity
[4] = test system: HCT-15; experiment: Growth inhibition of human HCT15 cells assessed as cell growth at 10^-8 M after 48 hrs by sulforhodamine B assay; conditions: HCT-15, 48 h, read-out: Activity
Outline: (§1)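 Five-dose screen at NCI. Cells in RPMI 1640 with 5% FBS and 2 mM L-glutamine, seeded at 5000–40,000 cells/well and grown 24 h at 37 °C, 5% CO2 before dosing, with time-zero plates TCA-fixed. Drug diluted from DMSO stock to 0.01, 0.1, 1, 10 and 100 µM final, 48 h. Cells fixed with cold TCA (10% final), stained with 0.4% SRB and read at 515 nm. Percent growth from Tz, control and test absorbances; GI50, TGI and LC50 from dose-response curves.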

[5] = test system: NCI-H460; experiment: Growth inhibition of human NCI-H460 cells assessed as cell growth at 10^-7 M after 48 hrs by sulforhodamine B assay; conditions: NCI-H460, 48 h, read-out: Activity
[6] = test system: MDA-MB-231; experiment: Growth inhibition of human MDA-MB-231 cells assessed as cell growth at 10^-8 M after 48 hrs by sulforhodamine B assay; conditions: MDA-MB-231, 48 h, read-out: Activity
[7] = test system: NCI-H23; experiment: Growth inhibition of human NCI-H23 cells assessed as cell growth at 10^-8 M after 48 hrs by sulforhodamine B assay; conditions: NCI-H23, 48 h, read-out: Activity
[8] = Growth inhibition of human EKVX cells assessed as cell growth at 10^-7 M after 48 hrs by sulforhodamine B assay; conditions: read-out: Activity; outline: as §1
[9] = Growth inhibition of human NCI-ADR-RES cells assessed as cell growth at 10^-5 M after 48 hrs by sulforhodamine B assay; conditions: read-out: Activity
[10] = test system: K562; experiment: Growth inhibition of human K562 cells assessed as cell growth at 10^-5 M after 48 hrs by sulforhodamine B assay; conditions: K562, 48 h, read-out: Activity
[11] = test system: KM12; experiment: Growth inhibition of human KM12 cells assessed as cell growth at 10^-4 M after 48 hrs by sulforhodamine B assay; conditions: KM12, 48 h, read-out: Activity
[12] = test system: SK-MEL-5; experiment: Growth inhibition of human SK-MEL-5 cells assessed as cell growth at 10^-7 M after 48 hrs by sulforhodamine B assay; conditions: SK-MEL-5, 48 h, read-out: Activity
[13] = test system: NCI-H522; experiment: Growth inhibition of human NCI-H522 cells assessed as cell growth at 10^-4 M after 48 hrs by sulforhodamine B assay; conditions: NCI-H522, 48 h, read-out: Activity
[14] = test system: NCI-H226; experiment: Growth inhibition of human NCI-H226 cells assessed as cell growth at 10^-4 M after 48 hrs by sulforhodamine B assay; conditions: NCI-H226, 48 h, read-out: Activity
[15] = test system: HOP-92; experiment: Growth inhibition of human HOP92 cells after 48 hrs by sulforhodamine B assay; conditions: HOP-92, 48 h; for CC50: read-out: LC50 (the source's name)
Outline: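 Adherent cells in RPMI 1640 with 5% FBS and 2 mM L-glutamine were plated at 5000–40,000 cells/well and grown 24 h. Five concentrations (0.01–100 µM, DMSO stock) were added for 48 h at 37 °C. Cells were fixed with cold TCA (10% final) and stained with SRB, read at 515 nm. GI50 came from log concentration–growth curves against time-zero and control plates.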

[16] = test system: HCT-116; experiment: Growth inhibition of human HCT116 cells assessed as cell growth at 10^-7 M after 48 hrs by sulforhodamine B assay; conditions: HCT-116, 48 h, read-out: Activity; outline: as §1
[17] = test system: OVCAR-8; experiment: Growth inhibition of human OVCAR8 cells assessed as cell growth at 10^-8 M after 48 hrs by sulforhodamine B assay; conditions: OVCAR-8, 48 h, read-out: Activity
[18] = test system: SF-295; experiment: Growth inhibition of human SF295 cells assessed as cell growth at 10^-6 M after 48 hrs by sulforhodamine B assay; conditions: SF-295, 48 h, read-out: Activity
[19] = test system: SK-MEL-5; experiment: Growth inhibition of human SK-MEL-5 cells assessed as cell growth at 10^-6 M after 48 hrs by sulforhodamine B assay; conditions: SK-MEL-5, 48 h, read-out: Activity
[20] = test system: SNB-75; experiment: Growth inhibition of human SNB75 cells assessed as cell growth at 10^-4 M after 48 hrs by sulforhodamine B assay; conditions: SNB-75, 48 h, read-out: Activity
[21] = test system: SF-539; experiment: Growth inhibition of human SF539 cells assessed as cell growth at 10^-4 M after 48 hrs by sulforhodamine B assay; conditions: SF-539, 48 h, read-out: Activity
[22] = test system: T47D; experiment: Growth inhibition of human T47D cells assessed as cell growth at 10^-5 M after 48 hrs by sulforhodamine B assay; conditions: read-out: Activity
[23] = test system: SNB-75; experiment: Growth inhibition of human SNB75 cells assessed as cell growth at 10^-6 M after 48 hrs by sulforhodamine B assay; conditions: SNB-75, 48 h, read-out: Activity
[24] = test system: OVCAR-4; experiment: Growth inhibition of human OVCAR4 cells after 48 hrs by sulforhodamine B assay; conditions: OVCAR-4, 48 h; for CC50: read-out: LC50 (the source's name)
Outline: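 Five-dose NCI 60 screen at 0.01, 0.1, 1, 10 and 100 µM, 48 h exposure after 24 h preincubation, in RPMI 1640 with 5% FBS and 2 mM glutamine. Fixed with TCA (10% final for adherent cells, 16% for suspension cells), stained with SRB, A515 read. Percent growth uses time-zero (Tz), control and treated plates. GI50, TGI and LC50 are read from the dose-response curves.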

[25] = test system: NCI-H23; experiment: Growth inhibition of human NCI-H23 cells assessed as cell growth at 10^-5 M after 48 hrs by sulforhodamine B assay; conditions: NCI-H23, 48 h, read-out: Activity
[26] = test system: ACHN; experiment: Growth inhibition of human ACHN cells assessed as cell growth at 10^-5 M after 48 hrs by sulforhodamine B assay; conditions: read-out: Activity
Outline: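 Five-dose NCI-60 run (0.01, 0.1, 1, 10 and 100 µM, as 10-fold dilutions from a DMSO stock made at 400× the top final level). Cells were grown in RPMI 1640 with 5% FBS and 2 mM glutamine and plated for 24 h. They were then exposed for 48 h at 37 °C and 5% CO2. TCA fixation was followed by SRB staining with A515 read-out. Percent growth was taken relative to time-zero and control plates.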

[27] = test system: U-251; experiment: Growth inhibition of human U251 cells assessed as cell growth at 10^-7 M after 48 hrs by sulforhodamine B assay; conditions: U-251, 48 h, read-out: Activity
[28] = test system: UACC-257; experiment: Growth inhibition of human UACC257 cells assessed as cell growth at 10^-5 M after 48 hrs by sulforhodamine B assay; conditions: UACC-257, 48 h, read-out: Activity

| SMILES | growth at 0.1 µM [1] | growth at 1 µM [2] | growth at 10 µM [3] | growth at 0.01 µM [4] | growth at 0.1 µM [5] | growth at 0.01 µM [6] | growth at 0.01 µM [7] | growth at 0.1 µM [8] | growth at 10 µM [9] | growth at 10 µM [10] | growth at 100 µM [11] | growth at 0.1 µM [12] | growth at 100 µM [13] | growth at 100 µM [14] | GI50 [15] | CC50 [15] | growth at 0.1 µM [16] | growth at 0.01 µM [17] | growth at 1 µM [18] | growth at 1 µM [19] | other results |
| --- | --- | --- | --- | --- | --- | --- | --- | --- | --- | --- | --- | --- | --- | --- | --- | --- | --- | --- | --- | --- | --- |
| O=S(=O)(Nc1ccccn1)c1ccc2nc(-c3ccccc3)c(-c3ccccc3)nc2c1 | 98% | 104% | -13% | 100% | 106% | 110% | 95% | 99% | -1% | 9% | 53% | 92% | 31% | 70% | 1.94 µM | > 100 µM | 87% | 100% | 90% | 78% | growth at 100 µM [20]: 20%; growth at 100 µM [21]: 54%; growth at 10 µM [22]: -22%; growth at 1 µM [23]: 75%; GI50 [24]: 2.79 µM; TGI [24]: > 100 µM; CC50 [24]: > 100 µM; growth at 10 µM [25]: 4%; growth at 10 µM [26]: 6%; growth at 0.1 µM [27]: 97%; growth at 10 µM [28]: -25% |
| O=S(=O)(Nc1ccc(Cl)cc1)c1ccc2nc(-c3ccccc3)c(-c3ccccc3)nc2c1 | 99% | 90% | -22% | 100% | 105% | 99% | 97% | 100% | 14% | 11% | 71% | 95% | 67% | 73% | 2.03 µM | > 100 µM | 90% | 96% | 82% | 83% | growth at 100 µM [20]: 46%; growth at 100 µM [21]: 73%; growth at 10 µM [22]: -20%; growth at 1 µM [23]: 69%; TGI [24]: > 100 µM; CC50 [24]: > 100 µM; growth at 10 µM [25]: 4%; growth at 10 µM [26]: 6%; growth at 0.1 µM [27]: 94%; growth at 10 µM [28]: -24% |
